Measured values reported in ChEMBL document CHEMBL1795235, “Quercetin diacylglycoside analogues showing dual inhibition of DNA gyrase and topoisomerase IV as novel antibacterial agents” (J Med Chem, 2011).
Values after ≈ are worked out from the molar mass of the structure shown.

Assays:
Staphylococcus aureus [1] = assay: Antibacterial activity against methicillin-susceptible Staphylococcus aureus 209P after 24 hrs by microdilution method; assay type: functional
Summary of the method: (§1)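 Broth microdilution in Mueller-Hinton broth with 0.85% NaCl, inoculum about 10^5 CFU per 100 μL. Compounds were diluted in water from 25.6 mg/mL stocks to final 2-fold series of 0.062–128 μg/mL. Plates were incubated 24 h at 35 °C. MIC was the lowest concentration at which all triplicate wells were clear, from three independent determinations.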

Enterococcus [2] = assay: Antibacterial activity against vancomycin resistant Enterococcus FN-1 after 24 hrs by microdilution method; assay type: functional; details: FN-1, 24 h; summary of the method: as §1
Enterococcus [3] = assay: Antibacterial activity against vancomycin resistant Enterococcus NCTC 12201 after 24 hrs by microdilution method; assay type: functional; details: NCTC 12201, 24 h; summary of the method: as §1
Staphylococcus aureus [4] = assay: Antibacterial activity against vancomycin-intermediate Staphylococcus aureus Mu50 after 24 hrs by microdilution method; assay type: functional; details: Mu50, 24 h; summary of the method: as §1
Staphylococcus aureus [5] = assay: Antibacterial activity against methicillin-resistant Staphylococcus aureus OM481 after 24 hrs by microdilution method; assay type: functional; details: OM481, 24 h; summary of the method: as §1
Staphylococcus aureus [6] = assay: Antibacterial activity against methicillin-resistant Staphylococcus aureus OM584 after 24 hrs by microdilution method; assay type: functional; details: OM584, 24 h; summary of the method: as §1
Staphylococcus aureus [7] = assay: Antibacterial activity against methicillin-resistant Staphylococcus aureus N315 after 24 hrs by microdilution method; assay type: functional; details: N315, 24 h; summary of the method: as §1
Staphylococcus aureus [8] = assay: Antibacterial activity against methicillin-resistant Staphylococcus aureus COL after 24 hrs by microdilution method; assay type: functional; summary of the method: as §1
Streptococcus pneumoniae = assay: Antibacterial activity against Streptococcus pneumoniae R6 after 24 hrs by microdilution method; assay type: functional; details: R6, 24 h
Summary of the method: (§2)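 Broth microdilution in Mueller-Hinton broth with 0.85% NaCl, inoculum about 10^5 CFU per 100 μL. Compounds diluted from 25.6 mg/mL stocks in water to 2-fold series, final 0.062–128 μg/mL. […] Three independent determinations.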

Pseudomonas aeruginosa = assay: Antibacterial activity against Pseudomonas aeruginosa PAO1 after 24 hrs by microdilution method; assay type: functional; details: PAO1, 24 h; summary of the method: as §2
Escherichia coli = assay: Antibacterial activity against Escherichia coli K-12 after 24 hrs by microdilution method; assay type: functional; details: K-12, 24 h; summary of the method: as §2
[9] = Inhibition of Escherichia coli DNA gyrase assessed as inhibition of pBR322 supercoiling by densitometry
Summary of the method: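 One unit of E. coli gyrase with 0.5 μg relaxed pBR322 DNA, 37 °C, 30 min. Stopped with sucrose/EDTA dye, run on 1.0% agarose in TAE. IC50 from densitometry via log-interpolation equation.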

[10] = Inhibition of Staphylococcus aureus DNA Topoisomerase 4-mediated decatenation of kDNA after 30 mins by densitometry
Summary of the method: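 Purchased S. aureus topoIV, one unit with 200 ng kDNA, 37 °C, 30 min. Products resolved on 1.0% agarose in TAE. IC50 of decatenation from densitometry by interpolation equation, at least three determinations.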

[11] = Inhibition of Escherichia coli DNA topoisomerase 4 subunit ParC/DNA topoisomerase 4 subunit ParE-mediated decatenation of kDNA by densitometry
Summary of the method: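 Purchased E. coli topoIV kit enzyme, one unit with 200 ng kDNA, 37 °C, 30 min. Buffer: 50 mM HEPES-KOH pH 7.6, 5 mM magnesium acetate, 100 mM potassium glutamate, 10 mM DTT, 1 mM ATP, 40% glycerol. Gel on 1.0% agarose in TAE. IC50 of decatenation from densitometry by interpolation equation, at least three determinations.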

SMILES	MIC (Staphylococcus aureus [1])	MIC (Enterococcus [2])	MIC (Enterococcus [3])	MIC (Staphylococcus aureus [4])	MIC (Staphylococcus aureus [5])	MIC (Staphylococcus aureus [6])	MIC (Staphylococcus aureus [7])	MIC (Staphylococcus aureus [8])	MIC (Streptococcus pneumoniae)	MIC (Pseudomonas aeruginosa)	MIC (Escherichia coli)	IC50 [9]	IC50 [10]	IC50 [11]
CCCc1ccc(C(=O)OC[C@H]2O[C@@H](Oc3c(-c4ccc(O)c(O)c4)oc4cc(O)cc(O)c4c3=O)[C@H](OC(=O)c3ccc(CCC)cc3)[C@@H](O)[C@H]2O)cc1	2 µg/mL (≈ 2.64 µM)	8 µg/mL (≈ 10.6 µM)	4 µg/mL (≈ 5.29 µM)	4 µg/mL (≈ 5.29 µM)	4 µg/mL (≈ 5.29 µM)	4 µg/mL (≈ 5.29 µM)	2 µg/mL (≈ 2.64 µM)	16 µg/mL (≈ 21.1 µM)	2 µg/mL (≈ 2.64 µM)	> 128 µg/mL	> 128 µg/mL	770 nM	1930 nM	10.9 µM
Cc1ccc(CCC(=O)OC[C@H]2O[C@@H](Oc3c(-c4ccc(O)c(O)c4)oc4cc(O)cc(O)c4c3=O)[C@H](O)[C@@H](O)[C@H]2O)cc1	16 µg/mL (≈ 26.2 µM)	32 µg/mL (≈ 52.4 µM)	32 µg/mL (≈ 52.4 µM)	16 µg/mL (≈ 26.2 µM)	16 µg/mL (≈ 26.2 µM)	16 µg/mL (≈ 26.2 µM)	16 µg/mL (≈ 26.2 µM)	32 µg/mL (≈ 52.4 µM)	32 µg/mL (≈ 52.4 µM)	> 128 µg/mL	> 128 µg/mL	1790 nM	2570 nM	12 µM
O=c1c(O)c(-c2ccc(O)c(O)c2)oc2cc(O)cc(O)c12 [QUERCETIN]	> 128 µg/mL	> 128 µg/mL	> 128 µg/mL	> 128 µg/mL	> 128 µg/mL	> 128 µg/mL	> 128 µg/mL	> 128 µg/mL	> 128 µg/mL	> 128 µg/mL	64 µg/mL (≈ 212 µM)	140 nM		6.42 µM
CCOc1ccc(C(=O)OC[C@H]2O[C@@H](Oc3c(-c4ccc(O)c(O)c4)oc4cc(O)cc(O)c4c3=O)[C@H](OC(=O)c3ccc(OCC)cc3)[C@@H](O)[C@H]2O)cc1	4 µg/mL (≈ 5.26 µM)	8 µg/mL (≈ 10.5 µM)	8 µg/mL (≈ 10.5 µM)	4 µg/mL (≈ 5.26 µM)	4 µg/mL (≈ 5.26 µM)	4 µg/mL (≈ 5.26 µM)	8 µg/mL (≈ 10.5 µM)	16 µg/mL (≈ 21 µM)	4 µg/mL (≈ 5.26 µM)	> 128 µg/mL	> 128 µg/mL	430 nM	1780 nM	11.3 µM
O=C(CCCc1ccc(F)cc1)OC[C@H]1O[C@@H](Oc2c(-c3ccc(O)c(O)c3)oc3cc(O)cc(O)c3c2=O)[C@H](OC(=O)CCCc2ccc(F)cc2)[C@@H](O)[C@H]1O	4 µg/mL (≈ 5.05 µM)	8 µg/mL (≈ 10.1 µM)	8 µg/mL (≈ 10.1 µM)	4 µg/mL (≈ 5.05 µM)	2 µg/mL (≈ 2.52 µM)	2 µg/mL (≈ 2.52 µM)	4 µg/mL (≈ 5.05 µM)	16 µg/mL (≈ 20.2 µM)	4 µg/mL (≈ 5.05 µM)	> 128 µg/mL	> 128 µg/mL	2980 nM	2940 nM	10.7 µM
Cc1ccc(CC(=O)OC[C@H]2O[C@@H](Oc3c(-c4ccc(O)c(O)c4)oc4cc(O)cc(O)c4c3=O)[C@H](OC(=O)Cc3ccc(C)cc3)[C@@H](O)[C@H]2O)cc1	4 µg/mL (≈ 5.49 µM)	8 µg/mL (≈ 11 µM)	4 µg/mL (≈ 5.49 µM)	4 µg/mL (≈ 5.49 µM)	2 µg/mL (≈ 2.74 µM)	2 µg/mL (≈ 2.74 µM)	8 µg/mL (≈ 11 µM)	16 µg/mL (≈ 22 µM)	2 µg/mL (≈ 2.74 µM)	> 128 µg/mL	> 128 µg/mL	2210 nM	2690 nM	10.5 µM
O=C(CCc1ccc(O)cc1)OC[C@H]1O[C@@H](Oc2c(-c3ccc(O)c(O)c3)oc3cc(O)cc(O)c3c2=O)[C@H](OC(=O)CCc2ccc(O)cc2)[C@@H](O)[C@H]1O	2 µg/mL (≈ 2.63 µM)	4 µg/mL (≈ 5.26 µM)	4 µg/mL (≈ 5.26 µM)	2 µg/mL (≈ 2.63 µM)	1 µg/mL (≈ 1.31 µM)	1 µg/mL (≈ 1.31 µM)	2 µg/mL (≈ 2.63 µM)	4 µg/mL (≈ 5.26 µM)	4 µg/mL (≈ 5.26 µM)	> 128 µg/mL	> 128 µg/mL	2390 nM	1590 nM	10.9 µM
O=C(CCc1ccc(F)cc1)OC[C@H]1O[C@@H](Oc2c(-c3ccc(O)c(O)c3)oc3cc(O)cc(O)c3c2=O)[C@H](O)[C@@H](O)[C@H]1O	16 µg/mL (≈ 26 µM)	16 µg/mL (≈ 26 µM)	16 µg/mL (≈ 26 µM)	32 µg/mL (≈ 52.1 µM)	16 µg/mL (≈ 26 µM)	16 µg/mL (≈ 26 µM)	16 µg/mL (≈ 26 µM)	32 µg/mL (≈ 52.1 µM)	32 µg/mL (≈ 52.1 µM)	> 128 µg/mL	> 128 µg/mL	1400 nM	2990 nM	11.5 µM
O=C(OC[C@H]1O[C@@H](Oc2c(-c3ccc(O)c(O)c3)oc3cc(O)cc(O)c3c2=O)[C@H](OC(=O)c2ccc(F)cc2)[C@@H](O)[C@H]1O)c1ccc(F)cc1	4 µg/mL (≈ 5.65 µM)	4 µg/mL (≈ 5.65 µM)	4 µg/mL (≈ 5.65 µM)	2 µg/mL (≈ 2.82 µM)	2 µg/mL (≈ 2.82 µM)	2 µg/mL (≈ 2.82 µM)	8 µg/mL (≈ 11.3 µM)	8 µg/mL (≈ 11.3 µM)	4 µg/mL (≈ 5.65 µM)	> 128 µg/mL	> 128 µg/mL	380 nM	520 nM	11 µM
O=C(CCCCc1ccc(F)cc1)OC[C@H]1O[C@@H](Oc2c(-c3ccc(O)c(O)c3)oc3cc(O)cc(O)c3c2=O)[C@H](OC(=O)CCCCc2ccc(F)cc2)[C@@H](O)[C@H]1O	4 µg/mL (≈ 4.87 µM)	16 µg/mL (≈ 19.5 µM)	16 µg/mL (≈ 19.5 µM)	16 µg/mL (≈ 19.5 µM)	4 µg/mL (≈ 4.87 µM)	4 µg/mL (≈ 4.87 µM)	2 µg/mL (≈ 2.44 µM)	16 µg/mL (≈ 19.5 µM)	8 µg/mL (≈ 9.75 µM)	> 128 µg/mL	> 128 µg/mL	5020 nM	4050 nM	> 12 µM
Cc1ccc(CCC(=O)OC[C@H]2O[C@@H](Oc3c(-c4ccc(O)c(O)c4)oc4cc(O)cc(O)c4c3=O)[C@H](OC(=O)CCc3ccc(C)cc3)[C@@H](O)[C@H]2O)cc1	0.25 µg/mL (≈ 0.33 µM)	0.5 µg/mL (≈ 0.661 µM)	0.5 µg/mL (≈ 0.661 µM)	0.5 µg/mL (≈ 0.661 µM)	0.25 µg/mL (≈ 0.33 µM)	0.25 µg/mL (≈ 0.33 µM)	0.25 µg/mL (≈ 0.33 µM)	1 µg/mL (≈ 1.32 µM)	0.25 µg/mL (≈ 0.33 µM)	> 128 µg/mL	> 128 µg/mL	2090 nM	1490 nM	9.46 µM
O=c1c(O[C@@H]2O[C@H](CO)[C@H](O)[C@H](O)[C@H]2O)c(-c2ccc(O)c(O)c2)oc2cc(O)cc(O)c12 [HYPEROSIDE]	> 128 µg/mL	> 128 µg/mL	> 128 µg/mL	> 128 µg/mL	> 128 µg/mL	> 128 µg/mL	> 128 µg/mL	> 128 µg/mL	> 128 µg/mL	32 µg/mL (≈ 68.9 µM)	16 µg/mL (≈ 34.5 µM)	100 nM	70 nM	3.07 µM
